Series [1] relates to HBV. Description: Anti-HBV efficacy, HBV DNA in supernatant of HepAD38 cells by qPCR. Type of series: cell-based. Particulars: Hepatitis B virus, HePAD38, 96 h, read-out: IC50, HBV production. (In qPCR the cycle at which signal appears reflects the starting amount.)
Series [2] can be described thus: Nanobelt width by negatively stained transmission electron microscopy. Type of series: physicochemical. The conditions noted are these: TEM, 1 mM concentration, mean ± SD, n = 35. Put shortly:
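Samples were pH 7.4 aqueous solutions (1 mM shown), negatively stained and imaged by TEM. Nanobelt widths were measured from the images and reported as mean ± SD over 35 measurements.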

The format of series [3] is physicochemical. Particulars: addition of PBS (final 1x PBS) to 5 mM solution; 10 ul 10x PBS to 100 ul. Put shortly:
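Aqueous prodrug solutions, brought to pH 7.4 after purification, were gelled by adding 10× PBS at a 10:1 solution-to-buffer ratio to reach 1× PBS. Gel formation and the critical gelation concentration were judged by a simple vial-inversion test across prodrug concentrations.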

Series [4] can be described thus: Instantaneous gelation on injection into PBS. Type of series: physicochemical. Particulars: 10 mM solution assembled with 10 mM Nile red, injected into 10x PBS.
Series [5] is described as follows: Critical micellization concentration by Nile red encapsulation assay. In kind it is physicochemical. The conditions noted are these: fluorescence ratio 635 nm vs 660 nm, aqueous, n = 3. Put shortly: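 Critical micellization concentration was read on a fluorometer as the concentration where the ratio of fluorescence at 635 nm (encapsulated Nile red) to 660 nm (free Nile red) shifted. Measurements were made in aqueous prodrug solutions, and data are mean ± SD of 3.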

The nature of series [6]: In vitro gel release of TFV-PA from hydrogel depots. In kind it is physicochemical. Put shortly:
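Hydrogels were made from 5 and 10 mM prodrug solutions and aged at 37 °C under a fixed volume of PBS release medium. Supernatant was collected and replaced at set time points up to day 30 and analysed by analytical RP-HPLC. Release is given as nanomoles and as percent of conjugate in the original gel, mean ± SD, n = 3.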

A short description of series [7]: Free TFV release / prodrug stability with or without dithiothreitol. In kind it is physicochemical. The conditions noted are these: 100 μM in 1x PBS, 10 mM DTT, 37 °C; for TFV released by 24 hours with DTT: RP-HPLC and ESI MS.

pIC50: −log10 of the molar value. Where a SMILES comes first, the peptide text is derived from it. The star is where a group is joined. X1 = C[C@H](Cn1cnc2c(N)ncnc21)OCP(=O)(O)OCCS*; Palmitoyl = CCCCCCCCCCCCCCCC(=O)*

By pIC50 is commonly meant the negative decadic logarithm of the IC50, by convention in mol/L.

In the case of `C[C@H](Cn1cnc2c(N)ncnc21)OCP(=O)(O)O` [TFV, tenofovir], the negative-log IC50 (pIC50) in series [1] is 5.96.

In the case of `CCCCCCCCCCCCCCCC(=O)N[C@H](C(=O)N[C@H](C(=O)N[C@@H](CSSCCOP(=O)(O)CO[C@H](C)Cn1cnc2c(N)ncnc21)C(=O)N[C@@H](CCC(=O)O)C(=O)O)C(C)C)C(C)C` [TFV-PA2] (Palmitoyl-VVC(X1)E-OH; C-terminus assumed), the nanobelt width in series [2] was determined as 11.8 ± 1.3 nm. Besides, in series [3], the “gel formation of 5 mM solution” value is listed as “weak gel formation”. Also, in series [4], the gelation upon injection entry is on record as “formed gels instantly upon injection”. In addition, the “critical micellization concentration (CMC)” value in series [5] was found to be 51 µM. For the same compound, the “average concentration in the release supernatant, 5 mM gels” value in series [6] (5 mM hydrogel, 37 °C, PBS release medium, RP-HPLC) is 361 ± 91 µM. Besides, the “percent release on day 14, 5 mM gel” value in series [6] (5 mM hydrogel, 37 °C, PBS release medium, RP-HPLC, day 14, n = 3) worked out at 56%. For the same compound, in series [6] (5 mM hydrogel, 37 °C, PBS release medium, day 14, mean ± SD), the “prodrug released on day 14, 5 mM gel” value stood at 126 ± 7 nmol. In addition, the “average concentration in the release supernatant, 10 mM gels” value in series [6] (10 mM hydrogel, 37 °C, PBS release medium, RP-HPLC) was 619 ± 268 µM. The “percent release on day 14, 10 mM gel” value in series [6] (10 mM hydrogel, 37 °C, PBS release medium, RP-HPLC, day 14, n = 3) is 48%. Also, in series [6] (10 mM hydrogel, 37 °C, PBS release medium, day 14, mean ± SD), the “prodrug released on day 14, 10 mM gel” value is 217 ± 12 nmol. The “initial prodrugs released from hydrogel by day 14” value in series [6] (hydrogels aged at 37 °C with PBS release medium, RP-HPLC, day 14) is given as “about 50%”. Also, the “TFV released after 1 hour with DTT” value in series [7] (1 hour, RP-HPLC, n = 3) was “more than 90%”. For the same compound, the “TFV released by 24 hours with DTT” value in series [7] was “all TFV released”.

In series [2], `CCCCCCCCCCCCCCCC(=O)N[C@H](C(=O)N[C@H](C(=O)N[C@H](C(=O)N[C@@H](CSSCCOP(=O)(O)CO[C@H](C)Cn1cnc2c(N)ncnc21)C(=O)N[C@@H](CCC(=O)O)C(=O)O)C(C)C)C(C)C)C(C)C` [TFV-PA3] (Palmitoyl-VVVC(X1)E-OH; C-terminus assumed) yielded a nanobelt width of 18.9 ± 3.0 nm. In addition, the “gel formation of 5 mM solution” value in series [3] was “robust gel formation”. Also, the gelation upon injection entry in series [4] is on record as “formed gels instantly upon injection”. In addition, the “critical micellization concentration (CMC)” value in series [5] was found to be 8 µM. Also, in series [6] (5 mM hydrogel, 37 °C, PBS release medium, RP-HPLC, day 30, mean ± SD, n = 3), the “percent released on day 30, 5 mM hydrogels” value was 16.3 ± 1.3%. Besides, the “prodrug released on day 30, 5 mM hydrogels” value in series [6] (5 mM hydrogel, 37 °C, PBS release medium, day 30, mean ± SD) turned out to be 36.7 ± 3.0 nmol. The “percent released on day 30, 10 mM hydrogels” value in series [6] (10 mM hydrogel, 37 °C, PBS release medium, RP-HPLC, day 30, mean ± SD, n = 3) turned out to be 6.1 ± 0.5%. The “average concentration of release supernatant from day 8 onwards, 10 mM gels” value in series [6] (10 mM hydrogel, 37 °C, PBS release medium, day 8 onwards) was 13.3 ± 4.2 µM. Besides, the “prodrug released on day 30, 10 mM hydrogels” value in series [6] (10 mM hydrogel, 37 °C, PBS release medium, day 30, mean ± SD) came out at 27.3 ± 2.2 nmol. The “initial prodrugs retained in hydrogel on day 30” value in series [6] (hydrogels aged at 37 °C with PBS release medium, RP-HPLC, day 30) is “more than 80%”. Moreover, the “TFV released after 4 hours with DTT” value in series [7] (4 hours, RP-HPLC, n = 3) was “more than 70%”. For the same compound, the “TFV released by 24 hours with DTT” value in series [7] is “all TFV released”.

The record behind these values is paper PMC9894536 (Biomaterials science, 2023).
